From ChEMBL document CHEMBL1154577, “Cytotoxic biflavonoids from Selaginella delicatula” (J Nat Prod, 2000)

Key:
[1] = test system: Vero; experiment: Cytotoxicity against african green monkey Vero cells after 3 days; format: cell-based; conditions: Chlorocebus sabaeus, 72 h
Summary of the method: (§1)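 Vero, Wish, Calu-1 and HeLa cells were kept in MEM with 10% FCS, 100 µg/mL streptomycin and 100 U/mL penicillin at 37 °C under humidified 5% CO2. Cells were exposed to various concentrations, or none, for 3 days, with a tritiated thymidine pulse for the final 16 h before harvest. Incorporation was read by scintillation counting and inhibition calculated; three independent experiments averaged.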

[2] = test system: HeLa; experiment: Cytotoxicity against human HeLa cells after 3 days; format: functional, cell-based; conditions: 72 h; summary of the method: as §1
[3] = test system: WISH; experiment: Cytotoxicity against human Wish cells after 3 days; format: cell-based; conditions: 72 h; summary of the method: as §1
[4] = test system: Raji; experiment: Cytotoxicity against human Raji cells after 3 days; format: functional, cell-based; conditions: 72 h
Summary of the method: (§2)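 K562 (erythroleukemia) and Raji (EBV-transformed B) cells grown in RPMI-1640 with 10% FCS, 100 U/mL penicillin and 100 µg/mL streptomycin at 37 °C under humidified 5% CO2. They were cultured with or without various concentrations for 3 days, then pulsed with tritiated thymidine for 16 h before harvest. Radioactivity was counted by scintillation and inhibition calculated; mean of three independent experiments.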

[5] = test system: Calu-1; experiment: Cytotoxicity against human Calu1 cells after 3 days; format: functional, cell-based; conditions: Calu-1, 72 h; summary of the method: as §1
[6] = test system: K562; experiment: Cytotoxicity against human K562 cells after 3 days; format: functional, cell-based; conditions: K562, 72 h; summary of the method: as §2
[7] = test system: WISH; experiment: Cytotoxicity against human Wish cells at 100 uM after 3 days; format: cell-based; conditions: 72 h; summary of the method: as §1
[8] = test system: HeLa; experiment: Cytotoxicity against human HeLa cells at 100 uM after 3 days; format: functional; conditions: 72 h; summary of the method: as §1
[9] = test system: Raji; experiment: Cytotoxicity against human Raji cells at 25 uM after 3 days; format: functional; conditions: 72 h; summary of the method: as §2
[10] = test system: Raji; experiment: Cytotoxicity against human Raji cells at 50 uM after 3 days; format: functional; conditions: 72 h; summary of the method: as §2
[11] = test system: K562; experiment: Cytotoxicity against human K562 cells at 100 uM after 3 days; format: functional; conditions: K562, 72 h; summary of the method: as §2
[12] = test system: Calu-1; experiment: Cytotoxicity against human Calu1 cells at 100 uM after 3 days; format: functional; conditions: Calu-1, 72 h; summary of the method: as §1
[13] = test system: Calu-1; experiment: Cytotoxicity against human Calu1 cells at 25 uM after 3 days; format: functional; conditions: Calu-1, 72 h; summary of the method: as §1
[14] = test system: Calu-1; experiment: Cytotoxicity against human Calu1 cells at 50 uM after 3 days; format: functional; conditions: Calu-1, 72 h; summary of the method: as §1
[15] = test system: Calu-1; experiment: Cytotoxicity against human Calu1 cells at 12.5 uM after 3 days; format: functional; conditions: Calu-1, 72 h; summary of the method: as §1
[16] = test system: Raji; experiment: Cytotoxicity against human Raji cells at 12.5 uM after 3 days; format: functional; conditions: 72 h; summary of the method: as §2
[17] = test system: Raji; experiment: Cytotoxicity against human Raji cells at 100 uM after 3 days; format: functional; conditions: 72 h; summary of the method: as §2
[18] = Cytotoxicity against african green monkey Vero cells at 100 uM after 3 days; format: cell-based; conditions: chlorocebus sabaeus, read-out: INH; summary of the method: as §1

| Compound | IC50 [1] [µM] | IC50 [2] [µM] | IC50 [3] [µM] | IC50 [4] [µM] | IC50 [5] [µM] | IC50 [6] [µM] | inhibition (INH) [7] [%] | inhibition at 100 µM [8] [%] | inhibition at 25 µM [9] [%] | inhibition at 50 µM [10] [%] | inhibition at 100 µM [11] [%] | inhibition at 100 µM [12] [%] | inhibition at 25 µM [13] [%] | inhibition at 50 µM [14] [%] | inhibition at 12.5 µM [15] [%] | inhibition at 12.5 µM [16] [%] | inhibition at 100 µM [17] [%] | cytotoxicity at 72 h, 100 µM [18] [%] |
| --- | --- | --- | --- | --- | --- | --- | --- | --- | --- | --- | --- | --- | --- | --- | --- | --- | --- | --- |
| O=c1cc(-c2ccc(O)c(-c3c(O)cc(O)c4c(=O)cc(-c5ccc(O)cc5)oc34)c2)oc2cc(O)cc(O)c12 [AMENTOFLAVONE] | > 100 | > 100 | > 100 | > 100 | > 100 | > 100 | – | – | – | – | – | – | – | – | – | – | – | – |
| COc1cc(O)c2c(=O)cc(-c3ccc(OC)c(-c4c(O)cc5c(c4O)C(=O)C[C@H](c4ccc(O)cc4)O5)c3)oc2c1 | – | – | – | – | – | – | -65 | 35 | 22.3 | 24.7 | 18 | 100 | 29.9 | 55.4 | 15.8 | 17.9 | 96.3 | 26.8 |
| COc1ccc(-c2cc(=O)c3c(O)cc(O)cc3o2)cc1-c1c(O)cc2oc(-c3ccc(O)cc3)cc(=O)c2c1O | – | – | – | – | – | – | -90 | 5.5 | 60.7 | 68.5 | 10.8 | 100 | 44.6 | 77.9 | 42.6 | 34.2 | 98.4 | -6.6 |
| COc1cc(O)c2c(=O)cc(-c3ccc(OC)c(-c4c(OC)cc5c(c4O)C(=O)C[C@H](c4ccc(O)cc4)O5)c3)oc2c1 | > 100 | > 100 | > 100 | > 100 | > 100 | > 100 | – | – | – | – | – | – | – | – | – | – | – | – |
| O=c1cc(-c2ccc(O)c(-c3c(O)cc4oc(-c5ccc(O)cc5)cc(=O)c4c3O)c2)oc2cc(O)cc(O)c12 [ROBUSTAFLAVONE] | > 100 | > 100 | > 100 | > 100 | > 100 | > 100 | – | – | – | – | – | – | – | – | – | – | – | – |
| COc1cc(O)c2c(=O)cc(-c3ccc(OC)c(-c4c(O)cc5oc(-c6ccc(O)cc6)cc(=O)c5c4O)c3)oc2c1 | > 100 | > 100 | > 100 | > 100 | > 100 | > 100 | – | – | – | – | – | – | – | – | – | – | – | – |
